Measured values published in ChEMBL document CHEMBL1143613, “Neurosteroid analogues. 10. The effect of methyl group substitution at the C-6 and C-7 positions on the GABA modulatory and anesthetic actions of (3alpha,5alpha)- and (3alpha,5beta)-3-hydroxypregnan-20-one” (J Med Chem, 2005).

How the values were obtained:
[1] = target: T1, GABA-A receptor; alpha-1/beta-2/gamma-2 (Rattus norvegicus) (UniProt P18508+P62813+P63138); assay: Ratio of currents mediated by rat Alpha-1-beta-2-gamma-2L GABA-A receptor expressed in Xenopus oocytes at 1.0 uM in presence of 2 uM GABA; format: cell-based; settings: Oocyte
Summary of the method: (§1)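 Rat α1β2γ2L GABAA receptors expressed in Xenopus oocytes. Test compound at 0.1, 1 or 10 µM was co-applied with 2 µM GABA, the control GABA concentration. The value is the ratio of current with compound to current without it. At least four oocytes per concentration, with standard error of the mean.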

[2] = target: T1, GABA-A receptor; alpha-1/beta-2/gamma-2 (Rattus norvegicus); assay: Ratio of currents mediated by rat Alpha-1-beta-2-gamma-2L GABA-A receptor expressed in Xenopus oocytes at 0.1 uM in presence of 2 uM GABA; format: cell-based; settings: Oocyte; summary of the method: as §1
[3] = Dose required for measuring loss of swimming reflex (LSR) in Xenopus laevis tadpoles; format: functional
Summary of the method: (§2)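 Xenopus laevis tadpoles scored for loss of swimming (LSR) or righting (LRR) response. 10 animals were used at each of five or more concentrations. Error given as standard error of the mean.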

[4] = target: T1, GABA-A receptor; alpha-1/beta-2/gamma-2 (Rattus norvegicus); assay: Ratio of currents mediated by rat Alpha-1-beta-2-gamma-2L GABA-A receptor expressed in Xenopus oocytes at 10 uM in the absence of GABA; format: cell-based; settings: Oocyte
Summary of the method: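 Direct gating on rat α1β2γ2L GABAA receptors in Xenopus oocytes. Compound at 10 µM was applied with no GABA. The value is the compound-only current divided by the current from 2 µM GABA alone. At least four oocytes, with standard error of the mean.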

[5] = Dose required for measuring the loss of righting reflex (LRR) in Xenopus laevis tadpoles; format: functional; summary of the method: as §2
[6] = target: T1, GABA-A receptor; alpha-1/beta-2/gamma-2 (Rattus norvegicus); assay: Ratio of currents mediated by rat Alpha-1-beta-2-gamma-2L GABA-A receptor expressed in Xenopus oocytes at 10 uM in presence of 2 uM GABA; format: cell-based; settings: Oocyte; summary of the method: as §1
[7] = target: GABA-A receptor; anion channel; assay: Displacement of [35S]TBPS from picrotoxin site of GABA-A receptor of rat brain membranes; format: cell membranes, Membrane

Compound	Ratio [1]	Ratio [2]	ED50 [3] [µM]	Ratio [4]	ED50 [5] [µM]	Ratio [6]	IC50 [7] [nM]
CC(=O)[C@H]1CC[C@H]2[C@@H]3CC[C@H]4C[C@H](O)CC[C@]4(C)[C@H]3CC[C@]12C	3.89	1.26	5.5	0.37	0.42	9.65	–
CC(=O)[C@H]1CC[C@H]2[C@@H]3[C@H](C)C[C@@H]4C[C@@H](O)CC[C@]4(C)[C@H]3CC[C@]12C	–	–	10	–	1.25	–	10800
CC(=O)[C@H]1CC[C@H]2[C@@H]3[C@@H](C)C[C@H]4C[C@H](O)CC[C@]4(C)[C@H]3CC[C@]12C	–	–	5.5	–	1.34	–	1240
CC(=O)[C@H]1CC[C@H]2[C@@H]3C[C@H](C)[C@H]4C[C@H](O)CC[C@]4(C)[C@H]3CC[C@]12C	1.17	1.01	8.9	0.06	1.4	3.24	2940
CC(=O)[C@H]1CC[C@H]2[C@@H]3C[C@H](C)[C@@H]4C[C@H](O)CC[C@]4(C)[C@H]3CC[C@]12C	1.02	0.96	5.5	0.15	2.66	2.51	3080
CC(=O)[C@H]1CC[C@H]2[C@@H]3CC[C@@H]4C[C@H](O)CC[C@]4(C)[C@H]3CC[C@]12C	2.82	1.2	0.3	0.06	0.06	9.77	–
CC(=O)[C@H]1CC[C@H]2[C@@H]3C[C@@H](C)[C@@H]4C[C@H](O)CC[C@]4(C)[C@H]3CC[C@]12C	4.36	1.48	0.55	0.62	0.4	22.5	45
CC(=O)[C@H]1CC[C@H]2[C@@H]3[C@H](C)C[C@H]4C[C@@H](O)CC[C@]4(C)[C@H]3CC[C@]12C	–	–	5.5	–	1.63	–	–
CC(=O)[C@H]1CC[C@H]2[C@@H]3[C@H](C)C[C@@H]4C[C@H](O)CC[C@]4(C)[C@H]3CC[C@]12C	–	–	5.5	–	1.67	–	1040
CC(=O)[C@H]1CC[C@H]2[C@@H]3C[C@@H](C)[C@H]4C[C@H](O)CC[C@]4(C)[C@H]3CC[C@]12C	7.7	2.5	1.05	0.59	0.51	10	5.7
CC(=O)[C@H]1CC[C@H]2[C@@H]3[C@H](C)C[C@H]4C[C@H](O)CC[C@]4(C)[C@H]3CC[C@]12C	–	–	5.5	–	2.68	–	5990
CC(=O)[C@H]1CC[C@H]2[C@@H]3[C@@H](C)C[C@@H]4C[C@H](O)CC[C@]4(C)[C@H]3CC[C@]12C	–	–	5.5	–	1.36	–	1240
